Data: ChEMBL document CHEMBL3526074, “Effects of the CYP2B6*6 allele on catalytic properties and inhibition of CYP2B6 in vitro: implication for the mechanism of reduced efavirenz metabolism and other CYP2B6 substrates in vivo” (Drug Metab Dispos, 2012)

Key:
Format in all cases: ADME
[1] = Inhibition of CYP2B6 variant in human liver microsomes harboring CYP2B6*6/*6 genotype assessed as 8-hydroxyefavirenz formation using efavirenz as substrate after 15 mins by LC/MS/MS analysis
[2] = Inhibition of CYP2B6 variant in human liver microsomes harboring CYP2B6*1/*6 genotype assessed as 8-hydroxyefavirenz formation using efavirenz as substrate after 15 mins by LC/MS/MS analysis
[3] = Inhibition of CYP2B6 variant in human liver microsomes harboring CYP2B6*1/*1 genotype assessed as 8-hydroxyefavirenz formation using efavirenz as substrate after 15 mins by LC/MS/MS analysis
[4] = Drug metabolism in human liver microsomes harboring CYP2B6*1/*6 genotype assessed as intrinsic clearance for CYP2B6 variant-mediated 8-hydroxyefavirenz metabolite formation measured per mg protein after 15 mins by LC/MS/MS analysis; conditions: 0.25 h
How it was run: (§1)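 Genotyped human liver microsomes (5 donors per genotype), 0.25 mg/ml, with efavirenz 1–200 µM in 200 mM potassium phosphate pH 7.4. Prewarmed 5 min at 37°C, started with NADPH-regenerating system, 15 min, stopped on ice with acetonitrile. 8-hydroxyefavirenz measured by LC/MS/MS, duplicate incubations. Km and Vmax from single-site Michaelis-Menten nonlinear fit; Clint = Vmax/Km; mean ± S.D. across 5 HLMs.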

[5] = Drug metabolism in human liver microsomes harboring CYP2B6*1/*6 genotype assessed as CYP2B6 variant-mediated 8-hydroxyefavirenz metabolite formation after 15 mins by LC/MS/MS analysis; conditions: 0.25 h; how it was run: as §1
[6] = Drug metabolism in human liver microsomes harboring CYP2B6*6/*6 genotype assessed as intrinsic clearance for CYP2B6 variant-mediated 8-hydroxyefavirenz metabolite formation measured per mg protein after 15 mins by LC/MS/MS analysis; conditions: 0.25 h; how it was run: as §1
[7] = Drug metabolism in microsomes expressing CYP2B6.1 (unknown origin) assessed as enzyme-mediated 8-hydroxyefavirenz metabolite formation measured per pmol of P450 after 15 mins by HPLC/UV system in presence of Cyt b5 coexpression; conditions: human, 0.25 h
How it was run: (§2)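 cDNA-expressed CYP2B6.1 or CYP2B6.6 microsomes coexpressing POR and Cyt b5 (15 pmol), with efavirenz 1–200 µM, NADPH-regenerating system and pH 7.4 phosphate buffer, 15 min at 37°C. 8-hydroxyefavirenz by HPLC, rate per pmol P450. Kinetic constants from single-site Michaelis-Menten fit; three replicates, mean ± S.D.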

[8] = Drug metabolism in human liver microsomes harboring CYP2B6*1/*1 genotype assessed as intrinsic clearance for CYP2B6 variant-mediated 8-hydroxyefavirenz metabolite formation measured per mg protein after 15 mins by LC/MS/MS analysis; conditions: 0.25 h; how it was run: as §1
[9] = Drug metabolism in microsomes expressing CYP2B6.6 (unknown origin) assessed as enzyme-mediated 8-hydroxyefavirenz metabolite formation measured per pmol of P450 after 15 mins by HPLC/UV system in absence of Cyt b5 coexpression; conditions: human, 0.25 h
How it was run: (§3)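 Microsomes with cDNA-expressed CYP2B6.1 or CYP2B6.6 plus POR, no Cyt b5 (15 pmol P450). Efavirenz 1–200 µM in 200 mM phosphate pH 7.4 with NADPH-regenerating system, 15 min at 37°C. 8-hydroxyefavirenz by HPLC, rate per pmol P450.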

[10] = Drug metabolism in microsomes expressing CYP2B6.1 (unknown origin) assessed as enzyme-mediated 8-hydroxyefavirenz metabolite formation after 15 mins by HPLC/UV system in presence of Cyt b5 coexpression; conditions: human, 0.25 h; how it was run: as §2
[11] = Drug metabolism in microsomes expressing CYP2B6.1 (unknown origin) assessed as enzyme-mediated 8-hydroxyefavirenz metabolite formation measured per pmol of P450 after 15 mins by HPLC/UV system in absence of Cyt b5 coexpression; conditions: human, 0.25 h; how it was run: as §3
[12] = Drug metabolism in microsomes expressing CYP2B6.6 (unknown origin) assessed as enzyme-mediated 8-hydroxyefavirenz metabolite formation measured per pmol of P450 after 15 mins by HPLC/UV system in presence of Cyt b5 coexpression; conditions: human, 0.25 h; how it was run: as §2
[13] = Drug metabolism in microsomes expressing CYP2B6.1 (unknown origin) assessed as enzyme-mediated 8-hydroxyefavirenz metabolite formation after 15 mins by HPLC/UV system in absence of Cyt b5 coexpression; conditions: human, 0.25 h; how it was run: as §3
[14] = Drug metabolism in human liver microsomes harboring CYP2B6*6/*6 genotype assessed as CYP2B6 variant-mediated 8-hydroxyefavirenz metabolite formation measured per mg protein after 15 mins by LC/MS/MS analysis; conditions: 0.25 h; how it was run: as §1
[15] = Drug metabolism in human liver microsomes harboring CYP2B6*1/*1 genotype assessed as CYP2B6 variant-mediated 8-hydroxyefavirenz metabolite formation measured per mg protein after 15 mins by LC/MS/MS analysis; conditions: 0.25 h; how it was run: as §1
[16] = Drug metabolism in human liver microsomes harboring CYP2B6*1/*1 genotype assessed as CYP2B6 variant-mediated 8-hydroxyefavirenz metabolite formation after 15 mins by LC/MS/MS analysis; conditions: 0.25 h; how it was run: as §1
[17] = Drug metabolism in human liver microsomes harboring CYP2B6*6/*6 genotype assessed as CYP2B6 variant-mediated 8-hydroxyefavirenz metabolite formation after 15 mins by LC/MS/MS analysis; conditions: 0.25 h; how it was run: as §1
[18] = Drug metabolism in microsomes expressing CYP2B6.6 (unknown origin) assessed as enzyme-mediated 8-hydroxyefavirenz metabolite formation after 15 mins by HPLC/UV system in presence of Cyt b5 coexpression; conditions: human, 0.25 h; how it was run: as §2
[19] = Drug metabolism in microsomes expressing CYP2B6.6 (unknown origin) assessed as enzyme-mediated 8-hydroxyefavirenz metabolite formation after 15 mins by HPLC/UV system in absence of Cyt b5 coexpression; conditions: human, 0.25 h; how it was run: as §3
[20] = Drug metabolism in human liver microsomes harboring CYP2B6*1/*6 genotype assessed as CYP2B6 variant-mediated 8-hydroxyefavirenz metabolite formation measured per mg protein after 15 mins by LC/MS/MS analysis; conditions: 0.25 h; how it was run: as §1

Work on `C[C@@H](c1ncncc1F)[C@](O)(Cn1cncn1)c1ccc(F)cc1F` [VORICONAZOLE] yielded an IC50 [1] of 160 nM, a Ki [2] of 1550 nM and an IC50 [3] of 400 nM.

Molecule `O=C1Nc2ccc(Cl)cc2[C@@](C#CC2CC2)(C(F)(F)F)O1` [EFAVIRENZ] has a CLH [4] of 6.4 µL/min/mg, a Km [5] of 15.2 µM and a CLH [6] of 2.4 µL/min/mg. For the same molecule, the Vmax [7] was 1.02 pmol/min, the CLH [8] was 14.5 µL/min/mg and the Vmax [9] was 1.61 pmol/min. For the same molecule, the Km [10] was 3.4 µM, the Vmax [11] was 1.21 pmol/min and the Vmax [12] was 0.95 pmol/min. The Km [13] was 3.2 µM, the Vmax [14] was 25 pmol/min and the Vmax [15] was 87.1 pmol/min. For the same molecule, the Km [16] was 11.2 µM, the Km [17] was 24 µM and the Km [18] was 6.2 µM. For the same molecule, the Km [19] was 8.8 µM and the Vmax [20] was 100.6 pmol/min.

`COC(=O)[C@H](c1ccccc1Cl)N1CCc2sccc2C1` [CLOPIDOGREL] showed an IC50 [1] of 50 nM and an IC50 [3] of 140 nM.
